Assay results: ChEMBL document CHEMBL1145101, “Macrocyclization in the design of Grb2 SH2 domain-binding ligands exhibiting high potency in whole-cell systems” (J Med Chem, 2003)

Assays:
[1] = (§1) Growth inhibition against MDA-453 breast cancer cells; assay type: functional, cell-based; conditions: Homo sapiens, Cancer cell lines
How it was run: (§2)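 MDA-453 cells seeded at 500 per well and kept in IMEM with 10% fetal bovine serum at 37 °C under 5% CO₂. Inhibitor dilutions were added, with fresh drug solution each day for 5 days. Growth was read by MTT (0.5 mg/mL, 4 h), then medium removed and dissolved cells read at 570 nm. Results are expressed as percent of no-drug control.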

[2] = molecular target: Growth factor receptor-bound protein 2 (Homo sapiens, UniProt P62993); assay: Inhibition against Growth factor receptor bound protein 2 binding using ELISA technique
How it was run: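 Competition ELISA: biotinylated SHC-derived Grb2 SH2-binding phosphopeptide bound at 20 ng/mL to plates overnight, then blocked with 5% BSA in TBS. Recombinant Grb2 SH2-GST fusion was preincubated with serial inhibitor dilutions, then added. After washing with 0.1% BSA/TBS, bound protein was detected with anti-GST and alkaline phosphatase-conjugated secondary, using p-nitrophenyl phosphate colorimetry. Each compound had at least three determinations, with a positive control.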

MDA-MB-453 = assay: as §1; assay type: functional, cell-based; conditions: Homo sapiens; how it was run: as §2

Row | SMILES | IC50 [2] | IC50 (MDA-MB-453) | IC50 [1]
1 | NC(=O)C[C@H](NC(=O)C1(NC(=O)[C@H](Cc2ccc(CP(=O)(O)O)cc2)NC(=O)C(=O)O)CCCCC1)C(=O)NCCCC1=c2ccccc2=CCC1 | – | – | 5 µM
2 | CC1(C)NC(=O)[C@@H](CC(=O)O)[C@@H](c2ccc(CP(=O)(O)O)cc2)/C=C/C[C@@H](CC2=c3ccccc3=CCC2)CNC(=O)[C@H](CC(N)=O)NC1=O | 0.008 µM | 8 µM | –
3 | NC(=O)C[C@@H]1NC(=O)C2(CCCCC2)NC(=O)C[C@@H](c2ccc(CP(=O)(O)O)cc2)C/C=C/C[C@@H](Cc2cccc3ccccc23)CNC1=O | > 10 µM | > 50 µM | –

Continued, in another order:

Row | IC50 [2] | IC50 (MDA-MB-453) | SMILES | IC50 [1]
4 | 0.002 µM | 0.8 µM | NC(=O)C[C@@H]1NC(=O)C2(CCCCC2)NC(=O)[C@@H](CC(=O)O)[C@@H](c2ccc(CP(=O)(O)O)cc2)/C=C/C[C@@H](CC2=c3ccccc3=CCC2)CNC1=O | –
5 | 0.02 µM | – | NC(=O)C[C@@H]1NC(=O)C2(CCCCC2)NC(=O)C[C@@H](c2ccc(CP(=O)(O)O)cc2)/C=C/C[C@@H](CC2=c3ccccc3=CCC2)CNC1=O | –
